{"data": "Assay results pooled from the literature", "RPS6KA3": "Ribosomal protein S6 kinase alpha-3 (RPS6KA3, Homo sapiens, UniProt P51812)", "RPS6KA3 N-terminal kinase domain": "Ribosomal protein S6 kinase alpha-3, N-terminal kinase domain (RPS6KA3, Homo sapiens, UniProt P51812)", "RPS6KA3 C-terminal kinase domain": "Ribosomal protein S6 kinase alpha-3, C-terminal kinase domain (RPS6KA3, Homo sapiens, UniProt P51812)", "note": "Protocols differ between the studies behind these lines."}
{"Structure (SMILES)": "CC(C)(O)[C@H]1CC[C@H](Nc2ccc3ncc(-c4cccc(C(F)(F)F)c4)n3n2)CC1", "target": "RPS6KA3", "assay": "enzyme activity, inhibitor", "conditions": "1 µM", "measurement": "remaining activity", "result": "90.6%"}
{"Structure (SMILES)": "Oc1cccc(-c2nc(N3CCOCC3)c3oc4ncccc4c3n2)c1", "target": "RPS6KA3", "assay": "enzyme activity, inhibitor", "conditions": "10 µM", "measurement": "remaining activity", "result": "96%"}
{"Structure (SMILES)": "CN(C)C1CCN(CC#Cc2nn(C3CCCC3)c3nc(NCc4ccccc4)ncc23)C1 (centres unmarked)", "target": "RPS6KA3", "assay": "enzyme activity, inhibitor, FRET", "conditions": "0.1 µM", "measurement": "inhibition", "result": "5%"}
{"Structure (SMILES)": "Cc1ccc(C(=O)Nc2ccc(CN3CCN(C)CC3)c(C(F)(F)F)c2)cc1C#Cc1cnc2cccnn12", "target": "RPS6KA3", "assay": "enzyme activity, inhibitor", "conditions": "23.5 nM", "measurement": "activity vs control", "result": "82%"}
{"Structure (SMILES)": "CO[C@@H](C)c1c(Nc2ccc([C@H](N(C)C(=O)C3CCS(=O)(=O)CC3)C(F)(F)F)cc2)cnc2cc(Cl)nn12", "target": "RPS6KA3 N-terminal kinase domain", "assay": "cell-free assay, competition with immobilised ligand", "conditions": "1 µM", "measurement": "remaining binding", "result": "100%"}
{"Structure (SMILES)": "FC(F)(F)Oc1cccc(-c2cnc3ccc(-c4ccncc4)nn23)c1", "target": "RPS6KA3", "assay": "enzyme activity, inhibitor, radiometric", "conditions": "1 µM", "measurement": "activity vs control", "result": "105%"}
{"Structure (SMILES)": "O=C(Nc1cnn(-c2csc(C(=O)NC3COC3)c2)c1)Nc1ccccc1Cl", "target": "RPS6KA3", "assay": "enzyme activity, inhibitor", "conditions": "5 µM", "measurement": "remaining activity", "result": "101%"}
{"Structure (SMILES)": "COc1cc(/C=C/C(=O)CC(=O)/C=C/c2ccc(O)c(OC)c2)ccc1O", "target": "RPS6KA3", "assay": "enzyme activity, inhibitor", "conditions": "1 µM", "measurement": "activity vs control", "result": "66%"}
{"Structure (SMILES)": "CNC(=O)c1cc(Oc2ccc(NC(=O)Nc3ccc(Cl)c(C(F)(F)F)c3)cc2)ccn1", "target": "RPS6KA3", "assay": "enzyme activity, inhibitor", "conditions": "10 µM", "measurement": "inhibition", "result": "46%"}
{"Structure (SMILES)": "COc1cccc2c(NCc3ccccc3)nc(-n3c(N)nc4ccccc43)nc12", "target": "RPS6KA3 N-terminal kinase domain", "assay": "target engagement in cells, inhibitor, chemoproteomics", "conditions": "20 mM", "measurement": "inhibition", "result": "34.2%"}
{"Structure (SMILES)": "COc1cc(Nc2cnc(C#N)c(O[C@H](C)CN(C)C)n2)ncc1-c1cnn(C)c1", "target": "RPS6KA3", "assay": "enzyme activity, inhibitor, radiometric", "conditions": "10 µM", "measurement": "remaining activity", "result": "34%"}
{"Structure (SMILES)": "Cc1cc(NC(=O)c2cccc3cc(-c4cccc5[nH]nc(N)c45)ccc23)ccc1F", "target": "RPS6KA3", "assay": "enzyme activity, inhibitor", "conditions": "0.1 µM", "measurement": "activity vs control", "result": "131%"}
{"Structure (SMILES)": "COc1cc(Nc2c(C#N)cnc3cc(OCCCN4CCN(C)CC4)c(OC)cc23)c(Cl)cc1Cl", "target": "RPS6KA3", "assay": "cell-free assay", "conditions": "0.5 µM", "measurement": "remaining signal", "result": "80.1%"}
{"Structure (SMILES)": "Nc1ncnc2occ(-c3ccc(NC(=O)Nc4cc(C(F)(F)F)ccc4F)cc3)c12", "target": "RPS6KA3 N-terminal kinase domain", "assay": "cell-free assay, inhibitor", "conditions": "20 µM", "measurement": "remaining signal", "result": "0.4%"}
{"Structure (SMILES)": "Nc1nc(Nc2ccccc2)sc1C(=O)c1c(F)cccc1F", "target": "RPS6KA3", "assay": "enzyme activity, inhibitor", "conditions": "10 µM", "measurement": "remaining activity", "result": "38%"}
{"Structure (SMILES)": "COc1cc2ncnc(Nc3ccc(Oc4ccccc4)cc3C)c2cc1OC", "target": "RPS6KA3", "assay": "enzyme activity, inhibitor", "conditions": "1 µM", "measurement": "inhibition", "result": "-8%"}
{"Structure (SMILES)": "COc1ccc2cc(OCC3(C(=O)O)CN(C(=O)c4ccc(F)cc4)C3)ccc2c1", "target": "RPS6KA3 C-terminal kinase domain", "assay": "cell-free assay, competition with immobilised ligand", "conditions": "1 µM", "measurement": "remaining binding", "result": "85%"}
{"Structure (SMILES)": "Cc1ccc(C(=O)NCc2ccsc2)cc1C#Cc1cn(C(C)C)c2ncnc(N)c12", "target": "RPS6KA3", "assay": "enzyme activity, inhibitor", "conditions": "1 µM", "measurement": "activity vs control", "result": "92%"}
{"Structure (SMILES)": "O=C1NC(=O)c2cc(Nc3ccc(F)cc3)c(Nc3ccc(F)cc3)cc21", "target": "RPS6KA3", "assay": "cell-free assay", "conditions": "0.5 µM", "measurement": "remaining signal", "result": "118%"}
{"Structure (SMILES)": "CCCCNc1ncc2c(-c3ccc(F)cc3)nn(C[C@H]3CC[C@H](N)CC3)c2n1", "target": "RPS6KA3 N-terminal kinase domain", "assay": "target engagement in cells, inhibitor, chemoproteomics", "conditions": "20 mM", "measurement": "inhibition", "result": "32.6%"}
{"Structure (SMILES)": "C[C@H](c1ccc(F)cc1)N(Cc1cccc(C(=O)O)c1)C(=O)c1cnc2ccccc2c1", "target": "RPS6KA3 C-terminal kinase domain", "assay": "cell-free assay, competition with immobilised ligand", "conditions": "1 µM", "measurement": "remaining binding", "result": "89%"}
{"Structure (SMILES)": "CC(C)(C)c1nc2c(s1)c1nc(N)ncc1c1ccc(NS(=O)(=O)c3c(F)cccc3F)c(F)c12", "target": "RPS6KA3", "assay": "enzyme activity, inhibitor, radiometric", "conditions": "1 µM", "measurement": "remaining activity", "result": "90%"}
{"Structure (SMILES)": "CS(=O)(=O)c1cc(C2(NC(=O)c3cncc4c3cnn4-c3ccc(F)cc3)CC2)ccn1", "target": "RPS6KA3 C-terminal kinase domain", "assay": "cell-free assay, competition with immobilised ligand", "conditions": "1 µM", "measurement": "remaining binding", "result": "100%"}
{"Structure (SMILES)": "Cn1cncc1C1=CN(c2ncnc3[nH]cnc23)CCS1", "target": "RPS6KA3", "assay": "enzyme activity, inhibitor, radiometric", "conditions": "50 nM", "measurement": "inhibition", "result": "12.3%"}
{"Structure (SMILES)": "CC/C(=N\\NC(=O)NCc1cccc(O)c1)c1ccc(O)c(C)c1O", "target": "RPS6KA3", "assay": "enzyme activity, inhibitor", "conditions": "0.1 µM", "measurement": "inhibition", "result": "79.5%"}
{"Structure (SMILES)": "CC1=C(C#N)C(c2ccc3c(c2)c(NC(=O)c2ccccc2C)nn3C)C(C#N)=C(C)N1", "target": "RPS6KA3 N-terminal kinase domain", "assay": "cell-free assay, competition with immobilised ligand", "conditions": "1 µM", "measurement": "remaining binding", "result": "86%"}
{"Structure (SMILES)": "O=C(Nc1cnn(-c2csc(C(=O)NC3COC3)c2)c1)Nc1c(F)cccc1Cl", "target": "RPS6KA3", "assay": "enzyme activity, inhibitor", "conditions": "5 µM", "measurement": "remaining activity", "result": "79.9%"}
{"Structure (SMILES)": "CCCOc1ccc(OC)c(F)c1C(=O)c1ccc(C(=O)N[C@@H]2CNC[C@H]2NC(=O)c2ccc3[nH]ncc3c2)cc1", "target": "RPS6KA3", "assay": "enzyme activity, inhibitor", "conditions": "10 µM", "measurement": "remaining activity", "result": "12%"}
{"Structure (SMILES)": "COc1ccc2c(c1)O[C@H](c1ccc(OC)c(OC)c1)C[C@@H]2NC(=O)C1(c2ccc3c(c2)OC(F)(F)O3)CC1", "target": "RPS6KA3 C-terminal kinase domain", "assay": "cell-free assay, competition with immobilised ligand", "conditions": "1 µM", "measurement": "remaining binding", "result": "93%"}
{"Structure (SMILES)": "Clc1ccc(Nc2nnc(Cc3ccncc3)c3ccccc23)cc1", "target": "RPS6KA3", "assay": "cell-free assay", "conditions": "0.5 µM", "measurement": "remaining signal", "result": "101%"}
{"Structure (SMILES)": "Nc1c(C(=O)NCc2ccc(C(=O)NCCCC3CCCCC3)cc2)cnn1-c1ccccc1", "target": "RPS6KA3 N-terminal kinase domain", "assay": "cell-free assay, competition with immobilised ligand", "conditions": "0.1 µM", "measurement": "remaining binding", "result": "100%"}
{"Structure (SMILES)": "Cc1ccc(Nc2nccc(N(C)c3ccc4c(C)n(C)nc4c3)n2)cc1S(N)(=O)=O", "target": "RPS6KA3", "assay": "enzyme activity, inhibitor", "conditions": "10 µM", "measurement": "inhibition", "result": "56%"}
{"Structure (SMILES)": "Cc1cnc(NC2CCOCC2)nc1-n1cnc(C(=O)NC(CN)c2cc(F)cc(Cl)c2)c1 (centres unmarked)", "target": "RPS6KA3", "assay": "enzyme activity, inhibitor, radiometric", "conditions": "1 µM", "measurement": "remaining activity", "result": "21%"}
{"Structure (SMILES)": "CCCOc1ccc([C@H]2[C@H](C(=O)O)[C@@H](c3ccc4c(c3)OCO4)CN2CC(=O)Nc2c(CC)cccc2CC)cc1", "target": "RPS6KA3 C-terminal kinase domain", "assay": "cell-free assay, competition with immobilised ligand", "conditions": "1 µM", "measurement": "remaining binding", "result": "73%"}
{"Structure (SMILES)": "COc1cc2ncnc(Nc3ccc(F)c(Cl)c3)c2cc1OCCCN1CCOCC1", "target": "RPS6KA3", "assay": "cell-free assay", "conditions": "0.5 µM", "measurement": "remaining signal", "result": "100%"}
